{"source": "paper PMC4792293", "about": "(RSC advances, 2015)", "key": {"α-glucosidase [1]": {"system": "α-glucosidase", "conditions": "cited from earlier work"}, "α-glucosidase [2]": {"molecular_target": "T1, α-glucosidase (Saccharomyces cerevisiae, UniProt P53341)", "T1 sequence (P53341 whole entry)": "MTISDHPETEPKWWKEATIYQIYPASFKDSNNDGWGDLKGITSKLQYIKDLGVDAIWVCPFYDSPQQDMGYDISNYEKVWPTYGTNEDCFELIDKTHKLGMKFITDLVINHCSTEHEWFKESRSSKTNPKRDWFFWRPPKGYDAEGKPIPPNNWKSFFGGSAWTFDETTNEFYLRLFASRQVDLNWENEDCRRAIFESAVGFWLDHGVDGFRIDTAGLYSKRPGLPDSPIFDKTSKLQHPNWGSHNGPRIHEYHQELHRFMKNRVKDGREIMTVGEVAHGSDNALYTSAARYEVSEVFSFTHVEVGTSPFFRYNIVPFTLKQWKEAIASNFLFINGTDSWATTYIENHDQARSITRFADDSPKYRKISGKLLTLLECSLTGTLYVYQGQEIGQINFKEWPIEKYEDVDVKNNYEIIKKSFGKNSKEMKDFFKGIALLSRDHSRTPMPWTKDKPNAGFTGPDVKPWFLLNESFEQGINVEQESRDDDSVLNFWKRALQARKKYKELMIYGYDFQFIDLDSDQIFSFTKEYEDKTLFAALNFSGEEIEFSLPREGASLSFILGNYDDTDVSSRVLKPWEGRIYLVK", "assay": "Circular dichroism", "assay_type": "binding", "conditions": "α-glucosidase 2 μM; for β-Turns %: control 14.3; for β-Fold %: control 21.9; for Unordered %: control 26.9; for α-Helix %: control 36.3", "outline": "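Far-UV CD spectra (190–240 nm) at 25 °C. Yeast α-glucosidase at 2 μM was co-incubated with test compound at 0–80 μM for 20 min at 37 °C in 0.1 M sodium phosphate, pH 6.8, in a 1.0 mm path-length cell. Spectra were blank-subtracted against buffer, noise-reduced and smoothed. Secondary-structure fractions were estimated with the DichroWeb server.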"}, "α-glucosidase [3]": {"molecular_target": "T1, α-glucosidase", "assay": "Isothermal titration calorimetry", "assay_type": "binding", "conditions": "for ITC titration peaks: ligand concentrations 1 – 4 mM; for binding constants (Ka) / ΔG / Ka / ΔH / ΔS / N [GCGs/α-glucosidase] (ligand:enzyme ratio): ITC", "outline": "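Test compound (1–4 mM) was titrated into α-glucosidase (0.026–0.031 mM) in the cell, both in 100 mM phosphate, pH 7.0, and degassed 20 min under vacuum. Titration used 17 injections at 240 s intervals, 25 °C, with stirring at 310 rpm. Blanks were buffer into buffer and compound into buffer. Data were fit by nonlinear regression to a single-site binding model.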"}, "[4]": {"molecular_target": "T2, α-Glucosidase (EC 3.2.1.20) from Saccharomyces cerevisiae (Saccharomyces cerevisiae, UniProt P53341)", "T2 sequence (P53341 whole entry)": "as above", "assay": "α-glucosidase inhibitory assay", "assay_type": "biochemical"}, "[5]": {"molecular_target": "T2, α-Glucosidase (EC 3.2.1.20) from Saccharomyces cerevisiae", "assay": "Kinetics of α-glucosidase inhibition", "assay_type": "biochemical", "conditions": "Lineweaver-Burk plots, ligand 2 – 250 μM", "outline": "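Two inhibitor concentrations within 2–250 μM were tested against p-nitrophenyl-α-D-glucopyranoside at 1–1000 μM in 50 mM phosphate, pH 6.8. Enzyme and inhibitor were pre-incubated for 30 min, at room temperature per the methods but at 37 °C per the figure legend. Substrate was then added, reacted 60 s at room temperature and read at 405 nm. Inhibition type was assigned from double-reciprocal plots.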"}, "[6]": {"conditions": "yeast α-glucosidase, pNPG, pH 6.9, 25 °C, mean ± S.D. from three independent experiments"}}, "note": "Like-named read-outs stand apart in the source and are kept apart here."}
{"compound": "O=C(OC[C@H]1O[C@@H](OC(=O)c2cc(O)c(O)c(O)c2)[C@H](OC(=O)c2cc(O)c(O)c(O)c2)[C@@H](OC(=O)c2cc(O)c(O)c(O)c2)[C@@H]1OC(=O)c1cc(O)c(O)c(O)c1)c1cc(O)c(O)c(O)c1", "note": "[PGG, pentagalloyl glucose]", "values": [{"measurement": "Type of inhibition", "setting": "α-glucosidase [1]", "result": "noncompetitive α-glucosidase inhibitor"}]}
{"compound": "C[C@H]1O[C@H](O[C@H]2[C@H](O)[C@@H](O)[C@@H](O[C@H]3[C@H](O)[C@@H](O)C(O)O[C@@H]3CO)O[C@@H]2CO)[C@H](O)[C@@H](O)[C@@H]1N[C@H]1C=C(CO)[C@@H](O)[C@H](O)[C@H]1O", "note": "(stereo partly shown) [acarbose]", "values": [{"measurement": "Type of inhibition", "setting": "α-glucosidase [1]; positive control", "result": "competitive inhibitor"}]}
{"compound": "O=C(OC[C@H]1OC[C@H](OC(=O)c2cc(O)c(O)c(O)c2)[C@@H](O)[C@@H]1O)c1cc(O)c(O)c(O)c1", "note": "[ginnalin A]", "values": [{"measurement": "β-Turns %", "setting": "α-glucosidase [2]; ligand 40 μM", "result": 11.5, "unit": "%"}, {"measurement": "β-Fold %", "setting": "α-glucosidase [2]; ligand 40 μM", "result": 22.7, "unit": "%"}, {"measurement": "Unordered %", "setting": "α-glucosidase [2]; ligand 40 μM", "result": 27.8, "unit": "%"}, {"measurement": "α-Helix %", "setting": "α-glucosidase [2]; ligand 40 μM", "result": 37.8, "unit": "%"}, {"measurement": "β-Turns %", "setting": "α-glucosidase [2]; ligand 80 μM", "result": 15.8, "unit": "%"}, {"measurement": "β-Fold %", "setting": "α-glucosidase [2]; ligand 80 μM", "result": 22.5, "unit": "%"}, {"measurement": "Unordered %", "setting": "α-glucosidase [2]; ligand 80 μM", "result": 27.7, "unit": "%"}, {"measurement": "α-Helix %", "setting": "α-glucosidase [2]; ligand 80 μM", "result": 33.5, "unit": "%"}, {"measurement": "ITC titration peaks", "setting": "α-glucosidase [3]", "result": "too weak to yield thermodynamic parameters"}, {"measurement": "IC50", "setting": "[4]", "result": "216 ± 3.19", "unit": "µM"}, {"measurement": "Type of inhibition", "setting": "[5]", "result": "noncompetitive"}]}
{"compound": "O=C(OC[C@H]1OC[C@H](O)[C@@H](O)[C@@H]1O)c1cc(O)c(O)c(O)c1", "note": "[ginnalin B]", "values": [{"measurement": "ITC titration peaks", "setting": "α-glucosidase [3]", "result": "too weak to yield thermodynamic parameters"}, {"measurement": "IC50", "setting": "[4]", "result": "> 1000", "unit": "µM"}]}
{"compound": "O=C(O[C@H]1CO[C@H](CO)[C@@H](O)[C@@H]1O)c1cc(O)c(O)c(O)c1", "note": "[ginnalin C]", "values": [{"measurement": "ITC titration peaks", "setting": "α-glucosidase [3]", "result": "too weak to yield thermodynamic parameters"}, {"measurement": "IC50", "setting": "[4]", "result": "> 1000", "unit": "µM"}]}
{"compound": "O=C(OC[C@H]1OC[C@H](OC(=O)c2cc(O)c(O)c(O)c2)[C@@H](OC(=O)c2cc(O)c(O)c(O)c2)[C@@H]1OC(=O)c1cc(O)c(O)c(O)c1)c1cc(O)c(O)c(O)c1", "note": "[maplexin J]", "values": [{"measurement": "β-Turns %", "setting": "α-glucosidase [2]; ligand 20 μM", "result": 20.4, "unit": "%"}, {"measurement": "β-Fold %", "setting": "α-glucosidase [2]; ligand 20 μM", "result": 21.1, "unit": "%"}, {"measurement": "Unordered %", "setting": "α-glucosidase [2]; ligand 20 μM", "result": 26.4, "unit": "%"}, {"measurement": "α-Helix %", "setting": "α-glucosidase [2]; ligand 20 μM", "result": 31.8, "unit": "%"}, {"measurement": "β-Turns %", "setting": "α-glucosidase [2]; ligand 40 μM", "result": 19.1, "unit": "%"}, {"measurement": "β-Fold %", "setting": "α-glucosidase [2]; ligand 40 μM", "result": 24.4, "unit": "%"}, {"measurement": "Unordered %", "setting": "α-glucosidase [2]; ligand 40 μM", "result": 25.3, "unit": "%"}, {"measurement": "α-Helix %", "setting": "α-glucosidase [2]; ligand 40 μM", "result": 30.7, "unit": "%"}, {"measurement": "binding constants (Ka)", "setting": "α-glucosidase [3]", "result": 42200, "unit": "mol⁻¹"}, {"measurement": "ΔG", "setting": "α-glucosidase [3]", "result": -6.31, "unit": "kcal/mol"}, {"measurement": "Ka", "setting": "α-glucosidase [3]; 25 °C, phosphate buffer pH 7.0", "result": "4.22 10^4 mol^−1"}, {"measurement": "ΔG", "setting": "α-glucosidase [3]; 25 °C, phosphate buffer pH 7.0", "result": -1.51, "unit": "kcal/mol"}, {"measurement": "ΔH", "setting": "α-glucosidase [3]; 25 °C, phosphate buffer pH 7.0", "result": -6.016, "unit": "kcal/mol"}, {"measurement": "ΔS", "setting": "α-glucosidase [3]; 25 °C, phosphate buffer pH 7.0", "result": 63.31, "unit": "J mol^−1 K^−1"}, {"measurement": "N [GCGs/α-glucosidase] (ligand:enzyme ratio)", "setting": "α-glucosidase [3]; 25 °C, phosphate buffer pH 7.0, listed as MJ", "result": 1.01}, {"measurement": "IC50", "setting": "[4]; [6]", "result": "4.27 ± 0.13", "unit": "µM"}, {"measurement": "potency relative to maplexins E and F", "setting": "[4]; α-glucosidase inhibition", "result": "three times more potent than maplexins E and F"}, {"measurement": "Type of inhibition", "setting": "[5]", "result": "noncompetitive"}]}
{"compound": "maplexin F", "values": [{"measurement": "β-Turns %", "setting": "α-glucosidase [2]; ligand 20 μM", "result": 15.6, "unit": "%"}, {"measurement": "β-Fold %", "setting": "α-glucosidase [2]; ligand 20 μM", "result": 24.7, "unit": "%"}, {"measurement": "Unordered %", "setting": "α-glucosidase [2]; ligand 20 μM", "result": 28.4, "unit": "%"}, {"measurement": "α-Helix %", "setting": "α-glucosidase [2]; ligand 20 μM", "result": 30.7, "unit": "%"}, {"measurement": "β-Turns %", "setting": "α-glucosidase [2]; ligand 40 μM", "result": 16.6, "unit": "%"}, {"measurement": "β-Fold %", "setting": "α-glucosidase [2]; ligand 40 μM", "result": 22.7, "unit": "%"}, {"measurement": "Unordered %", "setting": "α-glucosidase [2]; ligand 40 μM", "result": 28.9, "unit": "%"}, {"measurement": "α-Helix %", "setting": "α-glucosidase [2]; ligand 40 μM", "result": 31.2, "unit": "%"}, {"measurement": "binding constants (Ka)", "setting": "α-glucosidase [3]", "result": 28500, "unit": "mol⁻¹"}, {"measurement": "ΔG", "setting": "α-glucosidase [3]", "result": -6.09, "unit": "kcal/mol"}, {"measurement": "Ka", "setting": "α-glucosidase [3]; 25 °C, phosphate buffer pH 7.0", "result": "2.85 10^4 mol^−1"}, {"measurement": "ΔG", "setting": "α-glucosidase [3]; 25 °C, phosphate buffer pH 7.0", "result": -1.46, "unit": "kcal/mol"}, {"measurement": "ΔH", "setting": "α-glucosidase [3]; 25 °C, phosphate buffer pH 7.0", "result": -2.452, "unit": "kcal/mol"}, {"measurement": "ΔS", "setting": "α-glucosidase [3]; 25 °C, phosphate buffer pH 7.0", "result": 14.06, "unit": "J mol^−1 K^−1"}, {"measurement": "N [GCGs/α-glucosidase] (ligand:enzyme ratio)", "setting": "α-glucosidase [3]; 25 °C, phosphate buffer pH 7.0, listed as MF", "result": 1.01}, {"measurement": "IC50", "setting": "[4]; [6]", "result": "13.7 ± 0.87", "unit": "µM"}, {"measurement": "Type of inhibition", "setting": "[5]", "result": "noncompetitive"}]}
